Compound activity: PubChem, Broad Institute
CDK5 inh – blocks human CDK5/p35 kinase activity. Q00535+Q15078. Recombinant CDK5/p35, ADP-Glo luminescence, 60 min. inhibition, % at 10 µM. 330,000 tested, 0.01% active. AID 488839;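 active = highest replicate inhibition of at least 50% and at least 75% of replicates reaching 50%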
STK33 kinase inh – inhibitors of human STK33 kinase | AID 2661 | Q9BYT3 | purified STK33, MBP phosphorylation, ADP-Glo luminescence | inhibition, % at 10 µM | 320,000 tested, 0.073% active;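 active = inhibition at or above 25%, using the most active replicate where run in duplicate; inactive = inhibition below 25%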
Target sequence (Q9BYT3 whole entry, looked up): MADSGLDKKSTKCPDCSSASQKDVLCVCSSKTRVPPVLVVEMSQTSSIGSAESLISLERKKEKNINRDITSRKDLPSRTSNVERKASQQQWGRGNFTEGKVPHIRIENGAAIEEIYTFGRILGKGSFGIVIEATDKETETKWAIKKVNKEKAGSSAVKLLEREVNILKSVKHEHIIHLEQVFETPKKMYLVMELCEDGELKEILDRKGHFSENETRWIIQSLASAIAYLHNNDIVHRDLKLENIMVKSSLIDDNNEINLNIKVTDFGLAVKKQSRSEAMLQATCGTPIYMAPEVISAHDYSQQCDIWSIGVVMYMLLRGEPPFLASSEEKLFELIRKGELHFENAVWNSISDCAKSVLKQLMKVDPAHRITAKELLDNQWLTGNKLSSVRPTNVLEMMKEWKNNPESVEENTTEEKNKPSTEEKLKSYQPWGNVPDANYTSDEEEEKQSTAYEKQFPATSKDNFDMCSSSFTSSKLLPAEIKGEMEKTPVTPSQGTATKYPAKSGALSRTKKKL
HIV Env fusion – HIV envelope-mediated fusion inhibition | HeLa-JRFL Env/CEM21 cell fusion, luciferase | inhibition, % at 12.3 µM | 360,000 tested, 1.1% active;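 active = mean replicate inhibition score of at least 50 and every replicate individually at or above 50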
INS-1E GSIS act – GLuc luminescence reporter in INS-1E cells, primary screen for activators of glucose-dependent secretion of insulin; INS-1E GLuc reporter insulin secretion, 2-3 h; activation, % at 16.6 µM; 370,000 tested, 0.61% active; AID 743287;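 active = lowest replicate activation of at least 40%, so every replicate reaches that level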
GSK3A inh – blocks human GSK-3 alpha kinase | AID 2650 | ADP-Glo luminescence, 60 min | inhibition, % at 10 µM | P49840 | 320,000 tested, 0.1% active;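 active = more than half of replicates show inhibition above 20%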;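 also: GST-tagged GSK-3 alpha with peptide substrate and 25 µM ATP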
GSK3beta inhib – human GSK3beta kinase inhibition; P49841; GST-GSK3beta kinase, ADP-Glo luminescence, 60 min; hits give low values; activity score (negative = inhibition), % at 10 µM; 300,000 tested, 0.038% active; AID 2097;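 active = more than half of replicate wells score below -50%, meaning over 50% inhibition versus plate controls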
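Assay system: GST-tagged human GSK3beta kinase, cell-free; Input: 1.6 ng GSK3beta; Medium: Tris/MgCl2 kinase buffer; Timing: 60 min enzyme reaction, room temperature; Signal: ADP-Glo luminescence quantifying ADP generated by kinase; Evaluation: score relative to plate controls; Benchmarks: DMSO neutral wells and GW8510 at 20 µM as positive.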
A number is an active result; n = inactive; x = not tested or not shown; [ ] = dose if it differs, or a comment. Shown are actives, neighbours in structure and some others; about 1.4% of the full set was active somewhere.

SMILES	CDK5 inh	STK33 kinase inh	HIV Env fusion	INS-1E GSIS act	GSK3A inh	GSK3beta inhib
C[C@@H]1CN([C@@H](C)CO)C(=O)c2cc(NS(=O)(=O)c3cn(C)cn3)ccc2O[C@@H]1CN(C)Cc1ccc(Cl)c(Cl)c1	x	x	x	n	x	x
Cc1ccc2nc(C)c3c(c2c1)OC(C(C)(Cl)Br)C3 (configuration not stated)	n	n	n	n	n	n
Cc1nc(N/N=C/c2ccccn2)sc1C	x	n	106.9	n	n	x
C[C@H](CO)N1C[C@H](C)[C@H](CN(C)C(=O)c2cccc(F)c2)Oc2cc(-c3cccnc3)ccc2S1(=O)=O	x	x	n	n	x	x
Cc1cccc(N2CCN(CCCNC(=O)c3ccc(NC(=O)C4=CSCCO4)cc3)CC2C)c1 (configuration not stated)	n	46	n	n	n	n
CC1=C(C(=O)OCc2ccccc2)C(c2cccnc2)n2ncnc2N1 (configuration not stated)	n	n	x	x	n	n
CC[C@@H]1CC2=C(C(=O)OC(C)(C)O2)[C@H](c2ccc(F)cc2)O1	x	x	n	45	x	x
O=C(C[C@@H]1CC[C@H](NC(=O)CC2CC2)[C@@H](CO)O1)NCc1ccc(-c2ccccc2)cc1	x	x	n	n	x	x
CC(C)NC(=O)Nc1ccc2c(c1)C(=O)N([C@H](C)CO)C[C@@H](C)[C@@H](CN(C)C(=O)Nc1ccc(C(F)(F)F)cc1)OCCCC[C@@H](C)O2	x	x	72.0[16.7 µM]	n	x	x
CN(CCO)c1nc(NCc2ccccc2)c2cnn(C)c2n1	n	n	n	40.6	n	n
COc1cc2c(cc1OC)[C@H](C)N(C(=O)NCc1ccccc1)CC2	n	n	n	54	n	n
Cc1nnc2n1N=CC=C(C(C)(C)C)S2	n	n	n	x	n	n
COc1ccc(S(=O)(=O)Nc2ccc3c(c2)C(=O)N([C@@H](C)CO)C[C@H](C)[C@@H](CN(C)Cc2ccc4c(c2)OCO4)OCCCC[C@@H](C)O3)cc1	x	x	n	n	x	x
CN(C)C(=O)[C@H]1[C@H](CO)[C@H]2Cn3c(cccc3=O)[C@H]2N1C(=O)NC1CCCC1	x	x	x	n	x	x
COc1ccc(S(=O)(=O)N(C)C[C@H]2Oc3c(NC(=O)Nc4ccc(C(F)(F)F)cc4)cccc3C(=O)N([C@@H](C)CO)C[C@H]2C)cc1	x	x	108[16.7 µM]	n	x	x
CCOC(=O)[C@@H]1[C@H]2COc3ccc(Br)cc3[C@@H]2N2C(=O)N(c3ccc(Cl)cc3)C(=O)[C@@]12C	n	n	67	n	n	x
CN1CCN(S(=O)(=O)c2ccc3c4c(cccc24)C(=O)N3)CC1	n	n	n	n	n	n
Cc1ccc(S(=O)(=O)Nc2ccc3c(c2)C(=O)N([C@@H](C)CO)C[C@H](C)[C@@H](CN(C)C(=O)Nc2ccc(C(F)(F)F)cc2)OCCCC[C@H](C)O3)cc1	x	x	68.5[16.7 µM]	n	x	x
CCCC#Cc1ccc2c(c1)O[C@H](CN(C)S(=O)(=O)c1cccc(OC)c1)[C@H](C)CN([C@@H](C)CO)S2(=O)=O	x	x	n	n	x	x
COc1ccc2c(c1)OC[C@H]1[C@H]2N2C(=O)CN(Cc3ccc(Cl)cc3)C(=O)[C@@]2(C)[C@H]1c1ccccc1	n	n	73	n	n	x
CNC(=O)CSc1nc2cccnc2n1-c1ccc(F)cc1	n	n	n	78	n	n
CCCC#Cc1cnc2c(c1)C(=O)N([C@@H](C)CO)C[C@@H](C)[C@H](CN(C)C(=O)C1CCC1)O2	x	x	n	n	x	x
CC(=O)N(C)c1ccc(N=Cc2c(O)ccc3ccccc23)cc1	n	62	n	n	n	n
N#C/C(=C/c1ccc(Sc2nc3ccccc3[nH]2)o1)c1ccccc1F	n	n	73	n	n	n
CN1/C(=C\C=C(/C#N)C(=O)Nc2ccccc2F)C(C)(C)c2ccccc21	n	n	n	n	n	n
COc1ccc2c3c(n(C)c2c1)[C@@H](CO)N(C(=O)C1CC1)CC31CCN(Cc2cccc(F)c2)CC1	x	x	x	n	x	x
Cc1cccc(Cl)c1NC(=O)N1CCCN(c2nc3ccc(Cl)cc3s2)CC1	n	n	n	n	n	n
CCn1c(SCC(=O)Nc2cc(C)on2)nc2c([nH]c3ccccc32)c1=O	n	n	x	n	n	n
O=C(/C=C/c1ccccc1)NC(NC(=S)Nc1ccc(Cl)cc1)C(Cl)(Cl)Cl (configuration not stated)	n	n	61	x	n	n
Cc1sc2ncnc(N3CCC(C(=O)N(C)CC(=O)Nc4ccccc4Cl)CC3)c2c1C	n	n	n	n	n	n
